Measurements as given in ChEMBL document CHEMBL4052710 (Bioorg Med Chem Lett, 2017).
The source made the active and inactive calls. No cut-off for these calls is given here.

What was measured:
[1] = molecular target: Cyclin-dependent kinase 2/cyclin E1 (Homo sapiens) (UniProt P24864+P24941); assay: Inhibition of human CDK2/CyclinE at 1 uM by enzymatic radiometric assay; format: protein-complex assay
Outline: (§1)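 Kinase panel run through the Eurofins KinaseProfiler, with compound at a fixed 1 µM. Values are means of two independent experiments.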

[2] = test system: 4T1; assay: Antitumor activity against mouse 4T1 cells xenografted in BALB/C mouse assessed as inhibition of tumor growth at 50 to 150 mg/kg/day, ip dosed for 21 consecutive days; format: functional, organism-based
Outline: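 Cells implanted orthotopically into mammary fat pads of female BALB/c mice aged 6-8 weeks. Dosing began once tumours averaged 100 mm3: daily IP injection at 50, 100 or 150 mg/kg/day for 21 consecutive days, with a solvent control group. Tumour volume and body weight were followed, given as mean ± SD.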

[3] = test system: T47D; assay: Induction of apoptosis in human T47D cells assessed as necrotic cells level at 5 uM incubated for 48 hrs by annexin V-FITC and propidium iodide staining based flow cytometry (reference value: 2.79%); format: functional
[4] = test system: T47D; assay: Induction of apoptosis in human T47D cells assessed as early apoptotic cells level at 5 uM incubated for 48 hrs by annexin V-FITC and propidium iodide staining based flow cytometry (reference value: 0.75%); format: functional
[5] = test system: T47D; assay: Induction of apoptosis in human T47D cells incubated for 48 hrs by annexin V-FITC and propidium iodide staining based flow cytometry; format: functional, cell-based
[6] = molecular target: Cyclin-dependent kinase 5/CDK5 activator 1 (Homo sapiens) (UniProt Q00535+Q15078); assay: Inhibition of human CDK5/p25 at 1 uM by enzymatic radiometric assay; format: protein-complex assay
Cyclin-dependent kinase 5/CDK5 activator 1 (Homo sapiens), sequence (Q00535 whole entry): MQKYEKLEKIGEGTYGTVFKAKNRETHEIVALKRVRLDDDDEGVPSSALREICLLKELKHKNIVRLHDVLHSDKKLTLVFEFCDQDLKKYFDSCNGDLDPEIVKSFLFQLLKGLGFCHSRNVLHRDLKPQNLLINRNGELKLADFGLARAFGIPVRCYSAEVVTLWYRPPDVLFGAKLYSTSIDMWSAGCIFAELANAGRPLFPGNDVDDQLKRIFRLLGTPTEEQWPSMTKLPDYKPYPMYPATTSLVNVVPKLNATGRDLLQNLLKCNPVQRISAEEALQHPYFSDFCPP
Cyclin-dependent kinase 5/CDK5 activator 1 (Homo sapiens), sequence (Q15078 99-307 partner limits assumed): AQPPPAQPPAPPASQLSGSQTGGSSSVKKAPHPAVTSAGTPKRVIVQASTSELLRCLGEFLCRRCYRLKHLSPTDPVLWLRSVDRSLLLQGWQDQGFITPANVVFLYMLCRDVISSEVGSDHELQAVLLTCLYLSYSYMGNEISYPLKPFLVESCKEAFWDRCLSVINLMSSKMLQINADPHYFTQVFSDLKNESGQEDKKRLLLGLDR

[7] = test system: NCI-H460; assay: Growth inhibition of human H460 cells incubated for 72 hrs by CCK8 assay; format: functional, cell-based; conditions: NCI-H460, 72 h
[8] = test system: T47D; assay: Growth inhibition of human T47D cells incubated for 72 hrs at 1 uM by CCK8 assay; format: functional; conditions: read-out: GI
Outline: (§2)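 CCK8 viability assay on a panel of human cancer cell lines, with an initial screen at fixed concentrations of 1 µM and 10 µM.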

[9] = test system: NCI-H1299; assay: Growth inhibition of human H1299 cells incubated for 72 hrs at 10 uM by CCK8 assay; format: functional; conditions: NCI-H1299, 72 h, read-out: GI; outline: as §2
[10] = molecular target: CDK2/Cyclin A2 (Homo sapiens) (UniProt P24941+P20248); assay: Inhibition of human CDK2/CyclinA at 1 uM by enzymatic radiometric assay; format: protein-complex assay; outline: as §1
[11] = molecular target: CDK9/cyclin T1 (Homo sapiens) (UniProt O60563+P50750); assay: Inhibition of human CDK9/CyclinT1 at 1 uM by enzymatic radiometric assay; format: protein-complex assay
[12] = test system: A549; assay: Growth inhibition of human A549 cells incubated for 72 hrs by CCK8 assay; format: functional, cell-based; conditions: A549, 72 h
[13] = molecular target: CDK9/cyclin T1 (Homo sapiens, UniProt P50750); assay: Inhibition of human CDK9/CyclinT1 by enzymatic radiometric assay; format: protein-complex assay
CDK9/cyclin T1, sequence (O60563 whole entry): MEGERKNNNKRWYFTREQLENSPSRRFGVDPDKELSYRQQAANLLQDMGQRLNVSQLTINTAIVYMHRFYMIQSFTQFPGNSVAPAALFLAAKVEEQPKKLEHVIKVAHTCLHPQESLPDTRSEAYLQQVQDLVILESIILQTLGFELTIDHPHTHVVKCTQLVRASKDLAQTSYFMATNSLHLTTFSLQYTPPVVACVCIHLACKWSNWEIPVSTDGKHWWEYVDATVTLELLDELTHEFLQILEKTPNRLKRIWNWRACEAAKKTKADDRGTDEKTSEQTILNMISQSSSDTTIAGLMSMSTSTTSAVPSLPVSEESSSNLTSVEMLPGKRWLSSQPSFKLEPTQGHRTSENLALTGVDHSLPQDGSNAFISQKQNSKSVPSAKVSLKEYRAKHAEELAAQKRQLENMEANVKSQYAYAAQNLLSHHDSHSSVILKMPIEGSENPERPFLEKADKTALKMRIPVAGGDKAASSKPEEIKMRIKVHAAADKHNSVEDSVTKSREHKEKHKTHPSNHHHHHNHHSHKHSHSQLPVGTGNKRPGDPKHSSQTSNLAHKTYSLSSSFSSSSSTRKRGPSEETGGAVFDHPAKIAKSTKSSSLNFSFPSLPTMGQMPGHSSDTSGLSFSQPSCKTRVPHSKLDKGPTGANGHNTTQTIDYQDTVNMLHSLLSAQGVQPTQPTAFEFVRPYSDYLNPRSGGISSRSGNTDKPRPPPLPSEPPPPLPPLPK
CDK9/cyclin T1, sequence (P50750 whole entry): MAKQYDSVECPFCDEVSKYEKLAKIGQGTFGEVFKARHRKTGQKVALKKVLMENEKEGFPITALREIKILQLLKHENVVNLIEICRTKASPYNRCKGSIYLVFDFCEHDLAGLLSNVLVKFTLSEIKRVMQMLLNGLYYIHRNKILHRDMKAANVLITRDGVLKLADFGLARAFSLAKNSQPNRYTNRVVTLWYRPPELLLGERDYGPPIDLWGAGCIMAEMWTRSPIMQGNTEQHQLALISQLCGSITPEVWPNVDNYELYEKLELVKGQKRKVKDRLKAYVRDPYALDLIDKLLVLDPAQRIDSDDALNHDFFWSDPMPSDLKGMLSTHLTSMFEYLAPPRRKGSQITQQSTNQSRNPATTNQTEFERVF
Outline: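 IC50 was determined through a commercial kinase profiling service. Values are the mean of two independent experiments.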

[14] = molecular target: CDK6/cyclin D3 (Homo sapiens) (UniProt P30281+Q00534); assay: Inhibition of human CDK6/CyclinD3 at 1 uM by enzymatic radiometric assay; format: protein-complex assay
[15] = molecular target: Cyclin-dependent kinase 1/cyclin B1 (Homo sapiens) (UniProt P06493+P14635); assay: Inhibition of human CDK1/CyclinB at 1 uM by enzymatic radiometric assay; format: protein-complex assay; outline: as §1
Cyclin-dependent kinase 1/cyclin B1 (Homo sapiens), sequence (P06493 whole entry, looked up): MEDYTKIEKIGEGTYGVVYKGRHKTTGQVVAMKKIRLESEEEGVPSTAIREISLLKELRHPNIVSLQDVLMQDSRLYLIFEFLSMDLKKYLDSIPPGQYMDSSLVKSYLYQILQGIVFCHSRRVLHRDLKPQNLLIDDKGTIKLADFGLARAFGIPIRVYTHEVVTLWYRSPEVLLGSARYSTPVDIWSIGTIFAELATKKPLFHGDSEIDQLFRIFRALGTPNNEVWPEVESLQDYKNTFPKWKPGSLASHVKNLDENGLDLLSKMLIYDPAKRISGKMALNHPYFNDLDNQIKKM
Cyclin-dependent kinase 1/cyclin B1 (Homo sapiens), sequence (P14635 whole entry, looked up): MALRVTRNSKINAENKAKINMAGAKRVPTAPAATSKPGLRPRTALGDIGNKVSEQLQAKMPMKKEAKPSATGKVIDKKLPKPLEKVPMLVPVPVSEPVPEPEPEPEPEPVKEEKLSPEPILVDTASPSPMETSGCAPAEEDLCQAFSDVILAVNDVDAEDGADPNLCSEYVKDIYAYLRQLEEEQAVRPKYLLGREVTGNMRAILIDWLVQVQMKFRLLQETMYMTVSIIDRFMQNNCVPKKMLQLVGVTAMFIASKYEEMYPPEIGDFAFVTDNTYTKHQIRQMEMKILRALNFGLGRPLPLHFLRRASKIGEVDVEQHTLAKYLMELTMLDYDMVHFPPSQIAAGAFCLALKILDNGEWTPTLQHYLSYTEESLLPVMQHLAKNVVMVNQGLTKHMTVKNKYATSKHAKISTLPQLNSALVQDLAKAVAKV

[16] = test system: A549; assay: Growth inhibition of human A549 cells incubated for 72 hrs at 10 uM by CCK8 assay; format: functional; conditions: A549, 72 h, read-out: GI; outline: as §2
[17] = test system: NCI-H1299; assay: Growth inhibition of human H1299 cells incubated for 72 hrs at 1 uM by CCK8 assay; format: functional; conditions: NCI-H1299, 72 h, read-out: GI; outline: as §2
[18] = test system: T47D; assay: Induction of apoptosis in human T47D cells assessed as necrotic cells level at 1 uM incubated for 48 hrs by annexin V-FITC and propidium iodide staining based flow cytometry (reference value: 2.79%); format: functional
[19] = test system: T47D; assay: Induction of cell cycle arrest in human T47D cells assessed as reduction in S phase accumulation at 0.1 to 1 uM incubated for 24 hrs by flow cytometry; format: functional, cell-based
Outline: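 Cells were treated for 24 h with compound at 0.1, 0.5 and 1 µM, with LEE011 or vehicle (DMSO) alongside. Cell-cycle phase distribution was then determined by flow cytometry.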

[20] = test system: OVCAR-5; assay: Growth inhibition of human OVCAR5 cells incubated for 72 hrs at 10 uM by CCK8 assay; format: functional; conditions: OVCAR-5, 72 h, read-out: GI; outline: as §2
[21] = test system: MCF7; assay: Growth inhibition of human MCF7 cells incubated for 72 hrs by CCK8 assay; format: functional, cell-based; conditions: MCF7, 72 h
[22] = test system: T47D; assay: Growth inhibition of human T47D cells incubated for 72 hrs by CCK8 assay; format: functional, cell-based
[23] = test system: T47D; assay: Induction of apoptosis in human T47D cells assessed as viable cells level at 0.25 uM incubated for 48 hrs by annexin V-FITC and propidium iodide staining based flow cytometry (reference value: 96%); format: functional
[24] = molecular target: CDK18/Cyclin Y (Homo sapiens) (UniProt Q07002+Q8ND76); assay: Inhibition of human CDK18/CyclinY at 1 uM by enzymatic radiometric assay; format: protein-complex assay; outline: as §1
[25] = test system: T47D; assay: Growth inhibition of human T47D cells incubated for 72 hrs at 10 uM by CCK8 assay; format: functional; conditions: read-out: GI; outline: as §2
[26] = test system: Mus musculus; assay: Toxicity in mouse 4T1 cells xenografted BALB/C mouse assessed as induction of body weight loss at 50 to 150 mg/kg/day, ip dosed for 21 consecutive days; format: organism-based; conditions: in vivo
Outline: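 Tumor cells were implanted orthotopically into the mammary fat pads of female BALB/c mice aged 6-8 weeks. Once tumors averaged 100 mm3, mice received daily IP injections of 50, 100 or 150 mg/kg/day, or solvent control, for 21 consecutive days. Body weight was tracked and reported as mean with SD.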

[27] = test system: T47D; assay: Induction of apoptosis in human T47D cells assessed as viable cells level at 1 uM incubated for 48 hrs by annexin V-FITC and propidium iodide staining based flow cytometry (reference value: 96%); format: functional
[28] = test system: T47D; assay: Induction of apoptosis in human T47D cells assessed as viable cells level at 0.5 uM incubated for 48 hrs by annexin V-FITC and propidium iodide staining based flow cytometry (reference value: 96%); format: functional
[29] = test system: NCI-H460; assay: Growth inhibition of human H460 cells incubated for 72 hrs at 1 uM by CCK8 assay; format: functional; conditions: NCI-H460, 72 h, read-out: GI; outline: as §2
[30] = test system: HeLa; assay: Growth inhibition of human HeLa cells incubated for 72 hrs at 10 uM by CCK8 assay; format: functional; conditions: read-out: GI; outline: as §2
[31] = test system: T47D; assay: Induction of apoptosis in human T47D cells assessed as necrotic cells level at 0.25 uM incubated for 48 hrs by annexin V-FITC and propidium iodide staining based flow cytometry (reference value: 2.79%); format: functional
[32] = test system: HeLa; assay: Growth inhibition of human HeLa cells incubated for 72 hrs at 1 uM by CCK8 assay; format: functional; conditions: read-out: GI; outline: as §2
[33] = test system: T47D; assay: Induction of apoptosis in human T47D cells assessed as early apoptotic cells level at 0.25 uM incubated for 48 hrs by annexin V-FITC and propidium iodide staining based flow cytometry (reference value: 0.75%); format: functional
[34] = test system: SiHa; assay: Growth inhibition of human SiHa cells incubated for 72 hrs at 10 uM by CCK8 assay; format: functional; conditions: read-out: GI; outline: as §2

inhibition [1]: 85% | inhibition [6]: 86% | IC50 [7]: 359 nM | inhibition [10]: 29% | inhibition [11]: 98% | IC50 [12]: 456 nM | IC50 [13]: 12 nM | inhibition [14]: 71% | inhibition [15]: 73% | IC50 [21]: 338 nM | IC50 [22]: 358 nM | inhibition [24]: 6%
Structure (SMILES): CN(C)C(=O)c1cc2cnc(Nc3ccc(NC(=O)C4(C(=O)Nc5ccc(F)cc5)CC4)cc3)nc2n1C1CCCC1
TGI [2]: Dose-dependent effect | Activity [3]: 2.23% | Activity [4]: 7.45% | Activity [5]: Dose-dependent effect | inhibition of growth at 1 µM [8]: 74.7% | inhibition of growth at 10 µM [9]: 90.8% | inhibition of growth at 10 µM [16]: 102% | inhibition of growth at 1 µM [17]: 93.3% | Activity [18]: 1.39% | Activity [19]: Active | inhibition of growth at 10 µM [20]: 79.7% | Activity [23]: 94.2% | inhibition of growth at 10 µM [25]: 105% | Activity [26]: Non-Toxic | Activity [27]: 90.5% | Activity [28]: 93.1% | inhibition of growth at 1 µM [29]: 79.9% | inhibition of growth at 10 µM [30]: 73.7% | Activity [31]: 2.01% | inhibition of growth at 1 µM [32]: 49.8% | Activity [33]: 0.52% | inhibition of growth at 10 µM [34]: 98%
